Data set [1] relates to Rattus norvegicus. Description: Compound was tested for anticonvulsant activity after Oral Administration into Rats by using MES screen test after 2h,dose 12.5 mg/kg; number of rats out of four which were protected. Type of data set: functional. In outline: (§1)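 Rats received the compound orally. […] Rats were tested in the MES screen at 0.25, 0.5, 1, 2 and 4 h. Each value is the number of rats protected out of 4. The test followed NINDS procedures.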

Data set [2] has as its system Mus musculus. Kind of data set: Compound was tested for toxicity after intraperitoneal injection into mice by using toxicity screen test after 4 hr. Type of data set: organism-based. Particulars: in vivo, ip. In outline: (§2)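 Mice injected intraperitoneally at 30, 100 and 300 mg/kg and examined 0.5 and 4 h afterwards. Each entry is the minimum dose giving activity (MES protection, scPTZ protection, or rotorod failure for neurotoxicity) in half or more of the mice. Activity is called absent if nothing occurs at 300 mg/kg.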

Data set [3] relates to Mus musculus. Description: Anticonvulsant activity after intraperitoneal injection into mice by using scPTZ screen after 0.5 hr. Type of data set: functional.
The nature of data set [4]: Compound was tested for toxicity after intraperitoneal injection into mice by using neurotoxicity screen test after 2 hr. In kind it is organism-based. To be noted: mouse, in vivo, ip. In outline: (§3)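 Quantitative intraperitoneal mouse testing in the MES, scPTZ or rotorod neurotoxicity screens at the peak time given for each compound (0.25–2 h). ED50 or TD50 reported in mg/kg with 95% CI and slope (SE).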

The test system of data set [5] is Mus musculus. Description: Compound was tested for anticonvulsant activity after intraperitoneal injection into mice by using MES screen test after 2 hr. In kind it is functional. Particulars: ip. In a few lines:
as §3

For data set [6], the system named is Mus musculus. Kind of data set: Anticonvulsant activity after intraperitoneal injection into mice by using MES screen test after 0.5 hr. In kind it is functional.
Data set [7] has as its system Rattus norvegicus. Description: Compound was tested for anticonvulsant activity after Oral Administration into Rats by using MES screen test after 1h,dose 12.5 mg/kg; number of rats out of four which were protected. In kind it is functional. In a few lines:
as §1

Data set [8] relates to Mus musculus. Kind of data set: Toxicity after intraperitoneal injection into mice by using toxicity screen test after 0.5 hr. Type of data set: organism-based. To be noted: in vivo, ip. In a few lines:
as §2

The test system of data set [9] is Rattus norvegicus. Description: Compound was tested for anticonvulsant activity after Oral Administration into Rats by using MES screen test after 4h,dose 12.5 mg/kg; number of rats out of four which were protected. In kind it is functional. In outline:
as §1

The subject of data set [10] is Rattus norvegicus. Description: Compound was tested for anticonvulsant activity after Oral Administration into rat by using MES screen test after 4 hr. Type of data set: functional. In outline:
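Rats dosed orally, typically at 50 mg/kg first, then mostly 12.5 mg/kg (some compounds at 30 mg/kg), and tested by maximal electroshock. Four rats per compound, scored at 0.25, 0.5, 1, 2 and 4 h as the number of rats protected out of 4.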

A short description of data set [11]: Compound was tested for toxicity after oral administration in rat by using neurotoxicity screen test after 0.25-24 hr. Type of data set: organism-based. Particulars: in vivo. In a few lines: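 Rat neurotoxicity after oral dosing, observed at 0.25, 0.5, 1, 2, 4, 6, 8 and 24 h (8 h omitted for one compound).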
Data set [12] has as its system Mus musculus. Kind of data set: Compound was tested for anticonvulsant activity after intraperitoneal injection into mice by using scPTZ screen test after 2 hr. In kind it is functional. To be noted: ip. In outline:
as §3

Data set [13] concerns Mus musculus. Kind of data set: Anticonvulsant activity after intraperitoneal injection into mice measured in a maximal electroshock scree (MES) screen. Type of data set: functional. On the technique in general: In the maximal electroshock model the usual endpoint is tonic extension of the hind limbs.
Data set [14] has as its system Rattus norvegicus. Description: Anticonvulsant activity after oral administration into rats. Type of data set: functional. On the set-up: concentration or dose not given beside the values.
The test system of data set [15] is Rattus norvegicus. Kind of data set: Compound was tested for anticonvulsant activity after Oral Administration into Rats by using MES screen test after 0.25h,dose 12.5 mg/kg; number of rats out of four which were protected. Type of data set: functional. In a few lines: as §1
Data set [16] concerns Rattus norvegicus. Kind of data set: Compound was tested for anticonvulsant activity after Oral Administration into Rats by using MES screen test after 2h,dose 50 mg/kg; number of rats out of four which were protected. In kind it is functional. In a few lines:
as §1

Data set [17] relates to Rattus norvegicus. Kind of data set: Compound was tested for anticonvulsant activity after Oral Administration into Rats by using MES screen test after 4h,dose 50 mg/kg; number of rats out of four which were protected. In kind it is functional. In a few lines: as §1
Data set [18] relates to Rattus norvegicus. Kind of data set: Compound was tested for anticonvulsant activity after Oral Administration into Rats by using MES screen test after 1h,dose 50 mg/kg; number of rats out of four which were protected. Type of data set: functional. In a few lines: as §1
Data set [19] concerns Rattus norvegicus. Description: Compound was tested for anticonvulsant activity after Oral Administration into Rats by using MES screen test after 0.5h,dose 50 mg/kg; number of rats out of four which were protected. Type of data set: functional. In outline:
as §1

For data set [20], the system named is Rattus norvegicus. Description: Compound was tested for anticonvulsant activity after Oral Administration into Rats by using MES screen test after 0.25h,dose 50 mg/kg; No activity was demonstarted. Type of data set: functional, organism-based. On the set-up: dose 50 mg/kg. In outline: as §1
Data set [21] concerns Rattus norvegicus. Description: Compound was tested for anticonvulsant activity after Oral Administration into Rats by using MES screen test after 0.5h,dose 50 mg/kg; No activity was demonstarted. Details: dose 50 mg/kg. In kind it is functional, organism-based. In outline: as §1
Data set [22] relates to Mus musculus. Description: Compound was tested for anticonvulsant activity after intraperitoneal injection into mice by using MES screen test after 1 hr. In kind it is functional. Particulars: ip. In outline: as §3
Data set [23] can be described thus: Protection index = TD50/ED50 (MES). Particulars: mouse, in vivo; read-out: PI.
The test system of data set [24] is Rattus norvegicus. Kind of data set: Compound was tested for anticonvulsant activity after Oral Administration into Rats by using MES screen test after 0.25h,dose 50 mg/kg; number of rats out of four which were protected. Type of data set: functional. In a few lines: as §1
The subject of data set [25] is Mus musculus. Kind of data set: Compound was tested for anticonvulsant activity after intraperitoneal injection into mice by using scPTZ screen test after 1 hr. In kind it is functional. Particulars: ip. In a few lines: as §3

From ChEMBL document CHEMBL1129428 (J Med Chem, 1996) come the findings set out here.

On to `C/C(=N/NC(N)=O)c1ccc(Oc2ccc(Br)cc2)cc1`, for which the Activity in the data set with Rattus norvegicus [1] came out at 4; with Rattus norvegicus [7], 4; with Rattus norvegicus [9] it was 4; with Rattus norvegicus [14], 3; in the data set with Rattus norvegicus [15], 1. The Dose in the data set with Mus musculus [2] worked out at 100 mg/kg; with Mus musculus [3], 300 mg/kg; in the data set with Mus musculus [6] it was 30 mg/kg; in the data set on Mus musculus [8], 300 mg/kg; with Mus musculus [13], 30 mg/kg. The TD50 (in general, the 50% point of the dose-response relation for the toxic effect studied) at 2 h in data set [4] is 104 mg/kg. Also, the figures for the ED50 in the data set with Mus musculus [5], in the data set on Rattus norvegicus [10] and in the data set with Mus musculus [12] were 12.5 mg/kg, 1.52 mg/kg and greater than 110 mg/kg, respectively. In addition, the TD50 in data set [11] is greater than 500 mg/kg.
Turning to `NC(=O)N/N=C/c1ccc(Oc2ccc(Cl)c(Cl)c2)cc1`, the Activity with Rattus norvegicus [16] was 4; with Rattus norvegicus [17] it was 4; in the data set with Rattus norvegicus [18], 4; in the data set on Rattus norvegicus [19] it was 2; in the data set on Rattus norvegicus [20], “No activity”. Besides, the Dose turned out to be 300 mg/kg in the data set with Mus musculus [2], 300 mg/kg with Mus musculus [6] and 30 mg/kg with Mus musculus [13].
As to `NC(=O)N/N=C\c1ccccc1Oc1ccccc1`, the Activity is 1 in the data set with Rattus norvegicus [16]; 1 in the data set on Rattus norvegicus [17]; 2 with Rattus norvegicus [18]; “No activity” in the data set with Rattus norvegicus [21]; “No activity” with Rattus norvegicus [20].
Turning to `NC(=O)N/N=C/c1ccc(Sc2ccc(Cl)cc2)cc1`, the Activity with Rattus norvegicus [16] came to 4; with Rattus norvegicus [17], 4; with Rattus norvegicus [18], 4; in the data set on Rattus norvegicus [19], 4; in the data set with Rattus norvegicus [24], 1. For the same compound, the Dose is 100 mg/kg in the data set on Mus musculus [2], 300 mg/kg with Mus musculus [3], 100 mg/kg in the data set with Mus musculus [6] and 30 mg/kg with Mus musculus [13]. Moreover, the ED50 (in general, the dose that gives a 50% effect, or the effect in half of the subjects) in the data set on Mus musculus [22] is 16.2 mg/kg; with Mus musculus [25], greater than 120 mg/kg. In addition, the TD50 at 2 h in data set [4] was 53.2 mg/kg. Moreover, the selectivity ratio in [23] was 3.28.
Turning to `NC(=O)N/N=C/c1ccc(Sc2ccccc2)cc1`, the Activity was 4 in the data set on Rattus norvegicus [16]; 4 with Rattus norvegicus [17]; 4 with Rattus norvegicus [18]; 4 in the data set on Rattus norvegicus [19]; “No activity” in the data set with Rattus norvegicus [20]. The Dose was 300 mg/kg in the data set on Mus musculus [2], 30 mg/kg with Mus musculus [6] and 30 mg/kg with Mus musculus [13]. For the same compound, the ED50 in the data set on Mus musculus [22] was 15.6 mg/kg; in the data set with Rattus norvegicus [10] it was 4.29 mg/kg; in the data set with Mus musculus [25], greater than 46 mg/kg. This compound registered a TD50 at 2 h in data set [4] of 181 mg/kg. Besides, the TD50 in data set [11] was greater than 496 mg/kg.
